According to ChEMBL document CHEMBL1151922, “Structure-activity relationships of 3,5-disubstituted benzamides as glucokinase activators with potent in vivo efficacy” (Bioorg Med Chem, 2009):
Blank lines part the entries; values can stand above or below the molecule they belong to. Active and inactive are the calls of the source. No cut-off for these calls is given here.

Columns and labels:
[1] = Octanol-water distribution coefficient, log D at pH 7.4 by HPLC-MS analysis
Hexokinase-4 [2] = target: T1, Hexokinase-4 (Homo sapiens, UniProt P35557); assay: Activation of flag-tagged human recombinant liver glucokinase expressed in Escherichia coli by glucose-6-phosphate dehydrogenase coupled continuous spectrophotometric assay in presence of 10 mM glucose
T1 sequence (P35557 whole entry): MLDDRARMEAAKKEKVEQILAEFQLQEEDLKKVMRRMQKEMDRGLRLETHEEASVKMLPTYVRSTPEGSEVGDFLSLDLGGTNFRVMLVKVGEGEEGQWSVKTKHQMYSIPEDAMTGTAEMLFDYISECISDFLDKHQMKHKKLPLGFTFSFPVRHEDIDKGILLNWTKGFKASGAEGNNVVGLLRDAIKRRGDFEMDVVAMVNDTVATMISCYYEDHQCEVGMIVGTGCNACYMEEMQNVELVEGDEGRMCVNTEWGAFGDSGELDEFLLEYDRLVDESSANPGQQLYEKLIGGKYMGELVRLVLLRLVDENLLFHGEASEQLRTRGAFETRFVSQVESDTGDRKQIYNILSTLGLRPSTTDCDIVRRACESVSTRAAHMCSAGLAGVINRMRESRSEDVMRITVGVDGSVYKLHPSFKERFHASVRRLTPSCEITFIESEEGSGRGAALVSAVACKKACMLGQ

Hexokinase-4 [3] = target: T1, Hexokinase-4; assay: Activation of flag-tagged human recombinant liver glucokinase expressed in Escherichia coli by glucose-6-phosphate dehydrogenase coupled continuous spectrophotometric assay in presence of 2.5 mM glucose
[4] = Tmax in Sprague-Dawley rat at 3 mg/kg, po; format: ADME, organism-based; set-up: dose 3 mg/kg, route oral; conditions: in vivo
[5] = AUC (0 to infinity) in Beagle dog at 0.3 mg/kg, iv; format: ADME, organism-based, Canis lupus familiaris; set-up: time infinity, dose 0.3 mg/kg, route intravenous; conditions: plasma
[6] = Half life in Beagle dog at 0.3 mg/kg, iv; format: ADME, organism-based, Canis lupus familiaris; set-up: dose 0.3 mg/kg, route intravenous; conditions: in vivo
Mus musculus [7] = assay: Glucose lowering effect in high-fat diet mouse assessed as decrease in blood glucose AUC level at 3 mg/kg, po; format: functional, organism-based; set-up: dose 3 mg/kg
Procedure, shortened: (§1)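 Male high-fat-diet mice aged forty-one weeks, fed freely, dosed orally in 0.5% methylcellulose vehicle against a vehicle-only group. Blood glucose was sampled just before dosing and at 1, 2, 4 and 6 h after.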

[8] = Half life in Sprague-Dawley rat at 1 mg/kg, iv; format: ADME, organism-based; set-up: dose 1 mg/kg, route intravenous; conditions: in vivo
[9] = Cmax in Beagle dog at 1 mg/kg, po; format: ADME, organism-based, Canis lupus familiaris; set-up: dose 1 mg/kg, route oral; conditions: in vivo
[10] = Cmax in Sprague-Dawley rat at 3 mg/kg, po; format: ADME, organism-based; set-up: dose 3 mg/kg, route oral; conditions: in vivo
[11] = AUC (0 to infinity) in Sprague-Dawley rat at 3 mg/kg, po; format: ADME, organism-based; set-up: dose 3 mg/kg, route oral, time infinity; conditions: plasma
[12] = Volume of distribution at steady state in Sprague-Dawley rat at 1 mg/kg, iv; format: ADME, organism-based; set-up: dose 1 mg/kg, route intravenous; conditions: in vivo, read-out: Vdss
[13] = Oral bioavailability in Sprague-Dawley rat at 3 mg/kg; format: ADME, organism-based; conditions: in vivo
[14] = Plasma clearance in Sprague-Dawley rat at 1 mg/kg, iv; format: ADME, organism-based; set-up: dose 1 mg/kg, route intravenous
[15] = Oral bioavailability in Beagle dog at 1 mg/kg; format: ADME, organism-based, Canis lupus familiaris; conditions: in vivo
[16] = AUC (0 to infinity) in Sprague-Dawley rat at 1 mg/kg, iv; format: ADME, organism-based; set-up: time infinity, dose 1 mg/kg, route intravenous; conditions: plasma
Mus musculus [17] = assay: Glucose lowering effect in KKAy mouse assessed as decrease in blood glucose AUC level at 30 mg/kg, po; format: functional, organism-based; set-up: dose 30 mg/kg
Procedure, shortened: (§2)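 Male KKAy mice aged nine weeks, fasted 4 h beforehand, given a single oral dose in 0.5% methylcellulose vehicle, with a vehicle-only control group. Blood glucose was read just before dosing and at 0.5, 1, 2 and 4 h afterwards.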

Mus musculus [18] = assay: Glucose lowering effect in high-fat diet mouse assessed as decrease in blood glucose level at 3 mg/kg, po; format: functional, organism-based; set-up: dose 3 mg/kg; procedure, shortened: as §1
Mus musculus [19] = assay: Glucose lowering effect in normal-fed ICR mouse assessed as decrease in blood glucose AUC level at 3 mg/kg, po; format: functional, organism-based; set-up: dose 3 mg/kg
Procedure, shortened: (§3)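 Male ICR mice aged ten to eleven weeks, fed ad libitum, given a single oral dose suspended in 0.5% methylcellulose; vehicle alone served as control. Blood glucose was measured immediately before dosing and at 0.5, 1, 1.5, 2, 3 and 4 h afterwards.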

[20] = Plasma clearance in Beagle dog at 0.3 mg/kg, iv; format: ADME, organism-based, Canis lupus familiaris; set-up: dose 0.3 mg/kg, route intravenous
Mus musculus [21] = assay: Glucose lowering effect in normal-fed ICR mouse assessed as decrease in blood glucose AUC level at 10 mg/kg, po; format: functional, organism-based; set-up: dose 10 mg/kg; procedure, shortened: as §3
Mus musculus [22] = assay: Glucose lowering effect in KKAy mouse assessed as decrease in blood glucose level at 10 mg/kg, po; format: functional, organism-based; set-up: dose 10 mg/kg; procedure, shortened: as §2
[23] = Tmax in Beagle dog at 1 mg/kg, po; format: ADME, organism-based, Canis lupus familiaris; set-up: dose 1 mg/kg, route oral; conditions: in vivo
Mus musculus [24] = assay: Glucose lowering effect in KKAy mouse assessed as decrease in blood glucose level at 30 mg/kg, po; format: functional, organism-based; set-up: dose 30 mg/kg; procedure, shortened: as §2
Mus musculus [25] = assay: Glucose lowering effect in high-fat diet mouse assessed as decrease in blood glucose AUC level at 10 mg/kg, po; format: functional, organism-based; set-up: dose 10 mg/kg; procedure, shortened: as §1
[26] = AUC (0 to infinity) in Beagle dog at 1 mg/kg, po; format: ADME, organism-based, Canis lupus familiaris; set-up: dose 1 mg/kg, route oral, time infinity; conditions: plasma
Mus musculus [27] = assay: Glucose lowering effect in high-fat diet mouse assessed as decrease in blood glucose level at 10 mg/kg, po; format: functional, organism-based; set-up: dose 10 mg/kg; procedure, shortened: as §1
Mus musculus [28] = assay: Glucose lowering effect in KKAy mouse assessed as decrease in blood glucose AUC level at 10 mg/kg, po; format: functional, organism-based; set-up: dose 10 mg/kg; procedure, shortened: as §2
[29] = Volume of distribution at steady state in Beagle dog at 0.3 mg/kg, iv; format: ADME, organism-based, Canis lupus familiaris; set-up: dose 0.3 mg/kg, route intravenous; conditions: in vivo, read-out: Vdss
[30] = Solubility in water at pH 7.4 by HPLC-UV method

SMILES: CCC(COC)Oc1cc(Oc2ccc(S(C)(=O)=O)cc2)cc(C(=O)Nc2nccs2)c1 (racemic)
logD [1]: > 5
EC50 (Hexokinase-4 [2]): 60 nM
EC50 (Hexokinase-4 [3]): 190 nM

SMILES: CS(=O)(=O)c1ccc(Oc2cc(O[C@@H]3CCOC3)cc(C(=O)Nc3nccs3)c2)cc1
EC50 (Hexokinase-4 [2]): 300 nM
EC50 (Hexokinase-4 [3]): 1800 nM

SMILES: CS(=O)(=O)c1ccc(Oc2cc(OC3CCOCC3)cc(C(=O)Nc3nccs3)c2)cc1
logD [1]: 4.1
EC50 (Hexokinase-4 [2]): 120 nM
EC50 (Hexokinase-4 [3]): 460 nM

SMILES: CS(=O)(=O)c1ccc(Oc2cc(O[C@H]3CCC[C@H]3O)cc(C(=O)Nc3nccs3)c2)cc1 (racemic)
logD [1]: 3.4
EC50 (Hexokinase-4 [2]): 120 nM
EC50 (Hexokinase-4 [3]): 460 nM

SMILES: CS(=O)(=O)c1ccc(Oc2cc(OC3CCCC3)cc(C(=O)Nc3nccs3)c2)cc1
logD [1]: > 5
EC50 (Hexokinase-4 [2]): 240 nM
EC50 (Hexokinase-4 [3]): 490 nM

SMILES: CS(=O)(=O)c1ccc(Oc2cc(O[C@H]3CCC[C@H]3O)cc(C(=O)Nc3nccs3)c2)cc1
EC50 (Hexokinase-4 [2]): 110 nM
EC50 (Hexokinase-4 [3]): 260 nM

SMILES: CS(=O)(=O)c1ccc(Oc2cc(O[C@@H]3CCC[C@@H]3O)cc(C(=O)Nc3nccs3)c2)cc1
EC50 (Hexokinase-4 [2]): 1200 nM
EC50 (Hexokinase-4 [3]): 3400 nM

SMILES: Cc1csc(NC(=O)c2cc(Oc3ccc(S(C)(=O)=O)cc3)cc(OC(C)C(=O)O)c2)n1 (racemic)
EC50 (Hexokinase-4 [2]): 7400 nM
EC50 (Hexokinase-4 [3]): 30000 nM

SMILES: Cc1csc(NC(=O)c2cc(Oc3ccc(S(C)(=O)=O)cc3)cc(OC(C)C)c2)n1
logD [1]: > 5
Activity (Mus musculus [19]): inactive
Activity (Mus musculus [21]): inactive
solubility [30]: < 0.1 µg/mL

The next lines start with results.

logD [1]: 4
EC50 (Hexokinase-4 [2]): 70 nM
EC50 (Hexokinase-4 [3]): 190 nM
SMILES: COCC(C)Oc1cc(Oc2ccc(S(C)(=O)=O)cc2)cc(C(=O)Nc2nccs2)c1 (racemic)

Tmax [4]: 0.3 h
AUC(0-inf) [5]: 2.4 µM·h
half-life [6]: 5.4 h
half-life [8]: 1.3 h
Cmax [9]: 800 nM
Cmax [10]: 3400 nM
AUC(0-inf) [11]: 12 µM·h
Vd [12]: 0.19 L/kg
bioavailability [13]: 33%
clearance [14]: 3.9 mL/min/kg
bioavailability [15]: 57%
AUC(0-inf) [16]: 10 µM·h
clearance [20]: 4.6 mL/min/kg
Tmax [23]: 1.2 h
AUC(0-inf) [26]: 4.6 µM·h
Vd [29]: 1.56 L/kg
SMILES: C[C@@H](CO)Oc1cc(Oc2ccc(S(C)(=O)=O)cc2)cc(C(=O)Nc2nccs2)c1
Activity (Mus musculus [7]): Active
Activity (Mus musculus [17]): Active
Activity (Mus musculus [18]): Active
Activity (Mus musculus [19]): Active
Activity (Mus musculus [21]): Active
Activity (Mus musculus [22]): Active
Activity (Mus musculus [24]): Active
Activity (Mus musculus [25]): Active
Activity (Mus musculus [27]): Active
Activity (Mus musculus [28]): Active

logD [1]: > 4
EC50 (Hexokinase-4 [2]): 120 nM
EC50 (Hexokinase-4 [3]): 610 nM
SMILES: COCC(COC)Oc1cc(Oc2ccc(S(C)(=O)=O)cc2)cc(C(=O)Nc2nccs2)c1

EC50 (Hexokinase-4 [2]): 2600 nM
EC50 (Hexokinase-4 [3]): 12000 nM
SMILES: CC(CN(C)C)Oc1cc(Oc2ccc(S(C)(=O)=O)cc2)cc(C(=O)Nc2nccs2)c1 (racemic)

logD [1]: > 5
EC50 (Hexokinase-4 [2]): 60 nM
EC50 (Hexokinase-4 [3]): 170 nM
SMILES: CC(C)Oc1cc(Oc2ccc(S(C)(=O)=O)cc2)cc(C(=O)Nc2nccs2)c1
